Experiments:
[1] = biological target: Mitogen-activated protein kinase 12 (Homo sapiens) (UniProt P53778); assay: Inhibition of recombinant p38 MAPKgamma (unknown origin) assessed as residual activity using [gamma-33P]ATP as substrate at 1 uM
How it was run: (§1)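 Kinase panel screen with each compound at 1 µM, in duplicate. Reactions were started with [γ-33P]ATP (800 cpm/pmol) at 5, 20 or 50 µM, chosen per enzyme to be at or below its ATP Km. Reactions were stopped with phosphoric acid and spotted onto P81 filters. Results are given as residual kinase activity.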

[2] = biological target: NUAK family SNF1-like kinase 1 (Homo sapiens) (UniProt O60285); assay: Inhibition of recombinant NUAK1 (unknown origin) assessed as residual activity using [gamma-33P]ATP as substrate at 1 uM
How it was run: (§2)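 Selectivity panel run under previously published conditions. Screened at 1 μM in duplicate. Reactions started with [γ-33P]ATP (800 cpm/pmol) at 5, 20 or 50 μM, chosen to be at or below each enzyme's ATP Km. Stopped with phosphoric acid, spotted onto P81 filters. Result expressed as residual kinase activity.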

[3] = biological target: Ribosomal protein S6 kinase alpha-5 (Homo sapiens) (UniProt O75582); assay: Inhibition of recombinant MSK1 (unknown origin) assessed as residual activity using [gamma-33P]ATP as substrate at 1 uM; how it was run: as §2
[4] = biological target: MAP kinase-interacting serine/threonine-protein kinase 1 (Homo sapiens) (UniProt Q9BUB5); assay: Inhibition of recombinant MNK1 (unknown origin) assessed as residual activity using [gamma-33P]ATP as substrate at 1 uM; how it was run: as §2
[5] = biological target: Mitogen-activated protein kinase kinase kinase 11 (Homo sapiens) (UniProt Q16584); assay: Inhibition of recombinant MLK3 (unknown origin) assessed as residual activity using [gamma-33P]ATP as substrate at 1 uM; how it was run: as §2
[6] = biological target: Serine/threonine-protein kinase MARK2 (Homo sapiens) (UniProt Q7KZI7); assay: Inhibition of recombinant MARK2 (unknown origin) assessed as residual activity using [gamma-33P]ATP as substrate at 1 uM; how it was run: as §2
[7] = biological target: Serine/threonine-protein kinase STK11 (Homo sapiens) (UniProt Q15831); assay: Inhibition of recombinant LKB1 (unknown origin) assessed as residual activity using [gamma-33P]ATP as substrate at 1 uM; how it was run: as §2
[8] = biological target: Tyrosine-protein kinase JAK2 (Homo sapiens) (UniProt O60674); assay: Inhibition of recombinant JAK2 (unknown origin) assessed as residual activity using [gamma-33P]ATP as substrate at 1 uM
How it was run: (§3)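 Recombinant kinase panel screened at 1 µM in duplicate. Reactions started with [γ-33P]ATP (800 cpm/pmol) at 5, 20 or 50 µM, chosen to sit at or below each enzyme's ATP Km. Stopped with phosphoric acid and spotted onto P81 filters. Result given as residual kinase activity.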

[9] = biological target: Interleukin-1 receptor-associated kinase 1 (Homo sapiens) (UniProt P51617); assay: Inhibition of recombinant IRAK1 (unknown origin) assessed as residual activity using [gamma-33P]ATP as substrate at 1 uM; how it was run: as §3
[10] = biological target: Serine/threonine-protein kinase Chk1 (Homo sapiens) (UniProt O14757); assay: Inhibition of recombinant CHK1 (unknown origin) assessed as residual activity using [gamma-33P]ATP as substrate at 1 uM; how it was run: as §3
[11] = biological target: Receptor tyrosine-protein kinase erbB-4 (Homo sapiens) (UniProt Q15303); assay: Inhibition of recombinant HER4 (unknown origin) assessed as residual activity using [gamma-33P]ATP as substrate at 1 uM; how it was run: as §3
[12] = biological target: Mitogen-activated protein kinase 3 (Homo sapiens) (UniProt P27361); assay: Inhibition of recombinant ERK1 (unknown origin) assessed as residual activity using [gamma-33P]ATP as substrate at 1 uM; how it was run: as §3
[13] = biological target: Ephrin type-B receptor 4 (Homo sapiens) (UniProt P54760); assay: Inhibition of recombinant EPH-B4 (unknown origin) assessed as residual activity using [gamma-33P]ATP as substrate at 1 uM; how it was run: as §3
[14] = biological target: Ephrin type-B receptor 2 (Homo sapiens) (UniProt P29323); assay: Inhibition of recombinant EPH-B2 (unknown origin) assessed as residual activity using [gamma-33P]ATP as substrate at 1 uM; how it was run: as §3
[15] = biological target: Aurora kinase A/B (Homo sapiens) (UniProt Q96GD4+O14965); assay: Activity at Aurora kinase A/B in human MCF7 cells assessed as histone H3 phosphorylation at Ser10 at 100 uM after 24 hrs by flow cytometry relative to untreated control; type: cell-based
How it was run: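 Flow cytometry on MCF7 cells exposed 24 h to 100 µM. About one million cells fixed in 90% methanol, rehydrated, and labelled with primary antibody to pH3 Ser10, then an Alexa Fluor 488 secondary. Alexa read at 488/525 nm (ex/em). The value is the fraction of pH3-positive cells in treated cultures divided by that in untreated control.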

[16] = biological target: Tyrosine-protein kinase Yes (Homo sapiens) (UniProt P07947); assay: Inhibition of recombinant YES1 (unknown origin) assessed as residual activity using [gamma-33P]ATP as substrate at 1 uM; how it was run: as §1
Homo sapiens = organism: Homo sapiens; assay: Inhibition of recombinant VEGFR (unknown origin) assessed as residual activity using [gamma-33P]ATP as substrate at 1 uM; how it was run: as §1
[17] = biological target: Serine/threonine-protein kinase TBK1 (Homo sapiens) (UniProt Q9UHD2); assay: Inhibition of recombinant TBK1 (unknown origin) assessed as residual activity using [gamma-33P]ATP as substrate at 1 uM; how it was run: as §1
[18] = biological target: Ribosomal protein S6 kinase alpha-1 (Homo sapiens) (UniProt Q15418); assay: Inhibition of recombinant RSK1 (unknown origin) assessed as residual activity using [gamma-33P]ATP as substrate at 1 uM; how it was run: as §1
[19] = biological target: Rho-associated protein kinase 2 (Homo sapiens) (UniProt O75116); assay: Inhibition of recombinant ROCK2 (unknown origin) assessed as residual activity using [gamma-33P]ATP as substrate at 1 uM; how it was run: as §2
[20] = biological target: Receptor-interacting serine/threonine-protein kinase 2 (Homo sapiens) (UniProt O43353); assay: Inhibition of recombinant RIPK2 (unknown origin) assessed as residual activity using [gamma-33P]ATP as substrate at 1 uM; how it was run: as §2
[21] = biological target: Protein kinase C zeta type (Homo sapiens) (UniProt Q05513); assay: Inhibition of recombinant PKCzeta (unknown origin) assessed as residual activity using [gamma-33P]ATP as substrate at 1 uM; how it was run: as §2
[22] = biological target: Dual specificity tyrosine-phosphorylation-regulated kinase 2 (Homo sapiens) (UniProt Q92630); assay: Inhibition of recombinant DYRK2 (unknown origin) assessed as residual activity using [gamma-33P]ATP as substrate at 1 uM; how it was run: as §3
[23] = biological target: Casein kinase II (Homo sapiens) (UniProt P67870+P68400+P19784); assay: Inhibition of recombinant CK2 (unknown origin) assessed as residual activity using [gamma-33P]ATP as substrate at 1 uM; type: protein-complex assay; how it was run: as §3
[24] = biological target: Protein-tyrosine kinase 6 (Homo sapiens) (UniProt Q13882); assay: Inhibition of recombinant BRK (unknown origin) assessed as residual activity using [gamma-33P]ATP as substrate at 1 uM; how it was run: as §3
[25] = biological target: Tyrosine-protein kinase ABL1 (Homo sapiens) (UniProt P00519); assay: Inhibition of recombinant ABL (unknown origin) assessed as residual activity using [gamma-33P]ATP as substrate at 1 uM; how it was run: as §3

Sequence of Aurora kinase A/B (Homo sapiens) (O14965 whole entry, looked up): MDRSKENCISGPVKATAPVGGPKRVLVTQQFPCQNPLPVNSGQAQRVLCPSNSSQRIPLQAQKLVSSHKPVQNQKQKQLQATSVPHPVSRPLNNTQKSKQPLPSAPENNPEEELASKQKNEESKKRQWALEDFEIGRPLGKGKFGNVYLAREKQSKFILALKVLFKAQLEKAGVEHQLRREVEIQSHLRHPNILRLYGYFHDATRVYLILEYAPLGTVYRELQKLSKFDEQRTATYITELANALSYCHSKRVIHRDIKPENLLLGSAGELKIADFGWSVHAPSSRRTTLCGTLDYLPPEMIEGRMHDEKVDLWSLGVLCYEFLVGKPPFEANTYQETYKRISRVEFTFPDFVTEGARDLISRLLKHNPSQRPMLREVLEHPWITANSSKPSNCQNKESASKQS
Sequence of Aurora kinase A/B (Homo sapiens) (Q96GD4 whole entry, looked up): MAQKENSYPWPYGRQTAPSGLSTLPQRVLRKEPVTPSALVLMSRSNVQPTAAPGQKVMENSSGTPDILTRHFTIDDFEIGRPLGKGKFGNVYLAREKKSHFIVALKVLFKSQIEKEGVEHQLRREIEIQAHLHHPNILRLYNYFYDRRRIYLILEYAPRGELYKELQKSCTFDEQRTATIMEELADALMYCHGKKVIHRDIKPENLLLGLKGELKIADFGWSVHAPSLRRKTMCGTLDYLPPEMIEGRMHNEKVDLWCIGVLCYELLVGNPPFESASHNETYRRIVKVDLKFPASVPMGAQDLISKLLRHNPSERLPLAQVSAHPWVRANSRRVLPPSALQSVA
Sequence of Ribosomal protein S6 kinase alpha-5 (Homo sapiens) (O75582 whole entry, looked up): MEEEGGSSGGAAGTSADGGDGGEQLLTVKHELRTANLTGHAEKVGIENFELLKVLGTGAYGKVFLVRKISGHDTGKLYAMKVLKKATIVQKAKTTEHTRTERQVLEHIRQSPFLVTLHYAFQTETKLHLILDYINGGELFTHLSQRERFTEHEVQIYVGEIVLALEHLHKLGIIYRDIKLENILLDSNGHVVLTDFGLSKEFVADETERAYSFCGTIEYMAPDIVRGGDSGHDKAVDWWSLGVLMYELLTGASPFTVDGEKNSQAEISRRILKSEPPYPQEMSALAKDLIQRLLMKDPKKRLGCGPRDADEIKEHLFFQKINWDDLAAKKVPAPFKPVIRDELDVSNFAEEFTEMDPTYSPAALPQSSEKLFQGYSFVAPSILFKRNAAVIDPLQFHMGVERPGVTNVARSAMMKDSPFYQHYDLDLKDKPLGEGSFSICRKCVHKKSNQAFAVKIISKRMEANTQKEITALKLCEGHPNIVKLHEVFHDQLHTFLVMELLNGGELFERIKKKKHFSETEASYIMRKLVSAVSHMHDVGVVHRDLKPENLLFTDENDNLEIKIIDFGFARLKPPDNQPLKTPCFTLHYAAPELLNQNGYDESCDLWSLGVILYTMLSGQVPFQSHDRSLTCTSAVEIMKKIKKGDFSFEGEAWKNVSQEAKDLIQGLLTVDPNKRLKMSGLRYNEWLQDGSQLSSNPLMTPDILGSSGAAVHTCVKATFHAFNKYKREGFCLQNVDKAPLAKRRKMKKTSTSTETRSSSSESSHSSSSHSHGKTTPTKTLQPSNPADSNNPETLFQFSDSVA
Sequence of Ribosomal protein S6 kinase alpha-1 (Homo sapiens) (Q15418 whole entry): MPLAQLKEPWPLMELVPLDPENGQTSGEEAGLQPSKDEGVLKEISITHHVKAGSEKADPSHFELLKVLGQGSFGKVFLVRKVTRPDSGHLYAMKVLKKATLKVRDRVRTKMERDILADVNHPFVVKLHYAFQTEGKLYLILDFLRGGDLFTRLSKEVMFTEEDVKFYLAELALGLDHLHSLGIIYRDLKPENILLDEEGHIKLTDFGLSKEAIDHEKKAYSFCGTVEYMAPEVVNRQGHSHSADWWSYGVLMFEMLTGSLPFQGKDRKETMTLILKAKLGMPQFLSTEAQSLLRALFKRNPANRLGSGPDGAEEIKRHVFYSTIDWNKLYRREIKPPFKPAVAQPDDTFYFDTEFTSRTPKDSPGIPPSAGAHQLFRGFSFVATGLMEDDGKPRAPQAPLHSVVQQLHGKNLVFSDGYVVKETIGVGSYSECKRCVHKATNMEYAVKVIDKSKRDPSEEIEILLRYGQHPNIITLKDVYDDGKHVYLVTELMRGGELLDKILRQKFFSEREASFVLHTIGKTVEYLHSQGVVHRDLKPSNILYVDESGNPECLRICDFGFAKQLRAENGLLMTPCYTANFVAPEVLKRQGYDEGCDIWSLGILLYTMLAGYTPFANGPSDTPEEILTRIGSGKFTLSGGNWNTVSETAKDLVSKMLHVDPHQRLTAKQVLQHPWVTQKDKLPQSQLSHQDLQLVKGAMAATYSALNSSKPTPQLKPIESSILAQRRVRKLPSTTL
Sequence of Serine/threonine-protein kinase STK11 (Homo sapiens) (Q15831 whole entry): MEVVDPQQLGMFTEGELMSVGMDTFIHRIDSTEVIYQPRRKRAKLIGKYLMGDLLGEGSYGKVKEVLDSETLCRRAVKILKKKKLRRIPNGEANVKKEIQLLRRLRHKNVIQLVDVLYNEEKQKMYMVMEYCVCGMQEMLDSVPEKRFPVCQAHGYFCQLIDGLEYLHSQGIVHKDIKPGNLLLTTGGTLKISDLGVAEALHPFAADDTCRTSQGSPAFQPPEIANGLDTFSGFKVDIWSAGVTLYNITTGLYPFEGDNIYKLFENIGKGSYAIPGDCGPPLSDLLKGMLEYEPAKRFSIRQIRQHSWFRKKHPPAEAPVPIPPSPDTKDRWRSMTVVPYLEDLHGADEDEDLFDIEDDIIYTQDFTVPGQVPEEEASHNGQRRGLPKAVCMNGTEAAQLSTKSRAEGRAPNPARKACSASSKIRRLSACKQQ
Sequence of NUAK family SNF1-like kinase 1 (Homo sapiens) (O60285 whole entry): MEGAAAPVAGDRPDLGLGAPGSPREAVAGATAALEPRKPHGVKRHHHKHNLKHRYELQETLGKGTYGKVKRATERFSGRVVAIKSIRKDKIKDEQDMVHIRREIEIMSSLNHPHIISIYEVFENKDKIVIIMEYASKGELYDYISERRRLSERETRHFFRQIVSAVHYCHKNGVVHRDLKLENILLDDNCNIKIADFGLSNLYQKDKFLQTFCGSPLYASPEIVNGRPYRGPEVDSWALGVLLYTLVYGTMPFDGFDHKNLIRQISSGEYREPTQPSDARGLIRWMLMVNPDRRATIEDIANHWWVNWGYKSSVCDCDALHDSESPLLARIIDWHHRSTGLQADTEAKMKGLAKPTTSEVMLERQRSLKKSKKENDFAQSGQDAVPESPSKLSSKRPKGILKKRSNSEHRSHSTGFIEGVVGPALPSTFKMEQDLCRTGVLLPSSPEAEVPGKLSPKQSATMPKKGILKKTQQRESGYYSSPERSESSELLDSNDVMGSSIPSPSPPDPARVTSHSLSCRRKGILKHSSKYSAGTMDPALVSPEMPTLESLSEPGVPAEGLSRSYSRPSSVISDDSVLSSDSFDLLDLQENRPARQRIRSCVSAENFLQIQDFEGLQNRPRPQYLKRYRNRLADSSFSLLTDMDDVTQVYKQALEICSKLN
Sequence of Mitogen-activated protein kinase kinase kinase 11 (Homo sapiens) (Q16584 whole entry, looked up): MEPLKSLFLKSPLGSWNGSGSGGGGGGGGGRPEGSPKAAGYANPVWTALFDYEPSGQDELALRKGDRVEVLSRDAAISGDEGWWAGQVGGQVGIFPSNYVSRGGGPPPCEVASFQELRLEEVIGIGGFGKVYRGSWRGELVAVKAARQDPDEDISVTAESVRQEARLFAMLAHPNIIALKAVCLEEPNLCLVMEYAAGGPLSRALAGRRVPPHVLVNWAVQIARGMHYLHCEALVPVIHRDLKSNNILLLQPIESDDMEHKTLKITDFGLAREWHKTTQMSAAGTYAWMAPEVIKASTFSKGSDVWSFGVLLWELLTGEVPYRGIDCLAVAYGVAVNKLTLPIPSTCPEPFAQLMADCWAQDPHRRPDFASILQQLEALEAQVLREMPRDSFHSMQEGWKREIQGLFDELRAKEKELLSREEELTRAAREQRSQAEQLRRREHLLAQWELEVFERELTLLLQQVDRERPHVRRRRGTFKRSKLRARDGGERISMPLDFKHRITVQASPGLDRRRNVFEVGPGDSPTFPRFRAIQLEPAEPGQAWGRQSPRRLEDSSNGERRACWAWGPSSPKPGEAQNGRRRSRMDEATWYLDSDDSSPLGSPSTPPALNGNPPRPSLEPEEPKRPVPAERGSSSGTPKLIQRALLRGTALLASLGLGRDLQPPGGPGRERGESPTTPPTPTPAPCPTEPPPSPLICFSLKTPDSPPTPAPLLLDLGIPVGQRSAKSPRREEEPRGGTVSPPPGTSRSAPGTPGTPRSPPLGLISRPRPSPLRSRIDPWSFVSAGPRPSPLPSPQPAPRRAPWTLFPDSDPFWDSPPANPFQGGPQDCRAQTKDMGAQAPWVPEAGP
Sequence of Serine/threonine-protein kinase MARK2 (Homo sapiens) (Q7KZI7 whole entry): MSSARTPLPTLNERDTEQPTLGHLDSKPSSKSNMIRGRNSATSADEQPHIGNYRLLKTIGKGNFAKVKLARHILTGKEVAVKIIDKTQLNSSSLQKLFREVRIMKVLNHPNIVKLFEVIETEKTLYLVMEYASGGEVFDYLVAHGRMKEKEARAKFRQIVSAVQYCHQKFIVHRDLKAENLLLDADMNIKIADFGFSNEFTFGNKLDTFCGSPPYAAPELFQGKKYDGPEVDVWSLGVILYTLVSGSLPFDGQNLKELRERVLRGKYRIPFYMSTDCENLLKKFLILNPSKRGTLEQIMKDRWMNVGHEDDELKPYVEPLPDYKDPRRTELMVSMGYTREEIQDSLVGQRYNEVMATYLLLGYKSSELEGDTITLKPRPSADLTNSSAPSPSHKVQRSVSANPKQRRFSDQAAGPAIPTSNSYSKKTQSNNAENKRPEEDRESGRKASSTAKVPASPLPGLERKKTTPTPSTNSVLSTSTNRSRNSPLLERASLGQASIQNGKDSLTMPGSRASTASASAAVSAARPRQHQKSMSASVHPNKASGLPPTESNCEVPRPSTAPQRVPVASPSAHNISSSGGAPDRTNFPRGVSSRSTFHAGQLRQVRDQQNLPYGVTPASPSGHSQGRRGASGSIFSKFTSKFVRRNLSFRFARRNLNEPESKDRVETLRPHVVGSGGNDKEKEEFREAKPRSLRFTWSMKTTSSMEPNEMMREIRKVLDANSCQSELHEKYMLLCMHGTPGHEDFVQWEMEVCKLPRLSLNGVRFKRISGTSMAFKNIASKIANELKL

Structure (SMILES)	Activity [1]	Activity [2]	Activity [3]	Activity [4]	Activity [5]	Activity [6]	Activity [7]	Activity [8]	Activity [9]	Activity [10]	Activity [11]	Activity [12]	Activity [13]	Activity [14]	Ratio [15]	Activity [16]	Activity (Homo sapiens)	Activity [17]	Activity [18]	Activity [19]	other results
CC[C@@H](CO)Nc1nc(NC(=N)N)c2ncn(C(C)C)c2n1	71%	7%	38%	178%	37%	62%	16%	16%	17%	46%	29%	28%	6%	2%	0.09	11%	4%	90%	12%	65%	Activity [20]: 76%; Activity [21]: 61%; Activity [22]: 16%; Activity [23]: 33%; Activity [24]: 44%; Activity [25]: 6%
CC[C@H](CO)Nc1nc(NC(=N)N)c2ncn(C(C)C)c2n1	77%	8%	46%	173%	37%	45%	13%	16%	26%	58%	27%	50%	6%	2%	0.08	13%	6%	92%	18%	61%	Activity [20]: 72%; Activity [21]: 68%; Activity [22]: 27%; Activity [23]: 43%; Activity [24]: 50%; Activity [25]: 5%
